Test results taken from ChEMBL document CHEMBL2150978, “Phosphorodiamidates as a promising new phosphate prodrug motif for antiviral drug discovery: application to anti-HCV agents” (J Med Chem, 2011).

Key:
[1] = Cytotoxicity against human HuH7 cells after 3 days; assay type: cell-based, Huh-7
How it was run: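 Huh7 replicon cells seeded at 2 × 10⁴ per well one day before dosing. Four-fold serial dilutions in growth medium, no-drug controls on each plate. Incubated 3 days at 37 °C, 5% CO₂. Viability read by CellTiter-Glo luminescence after 20 min with reagent.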

Hepatitis C virus = assay: Antiviral activity against Hepatitis C virus subtype 1b Con1 infected in human Huh7 cells assessed as inhibition of HCV replicon-encoded Renilla luciferase reporter activity after 72 hrs by HCV replicon assay; assay type: functional, organism-based, Hepacivirus hominis; details: Con1, Huh-7, 72 h
How it was run: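 Huh7 cells stably carrying a bicistronic subgenomic genotype 1b (Con1) replicon with Renilla luciferase reporter, seeded at 2 × 10⁴ cells/well the day before. Four-fold serial dilutions in growth medium, no-drug controls on each plate; 3 days at 37 °C, 5% CO₂. Luciferase reagent 20 min, then luminescence (RLU) read; EC₅₀ derived.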

Row | SMILES | CC50 at 72 h [1] [µM] | EC50 (Hepatitis C virus) [nM] | EC90 (Hepatitis C virus) [nM]
1 | CCOc1nc(N)nc2c1ncn2[C@@H]1O[C@H](CO)[C@@H](O)[C@@]1(C)O | > 100 | 9500 | 24500
2 | COC(=O)[C@H](C)NP(=O)(N[C@@H](C)C(=O)OC)OC[C@H]1O[C@@H](n2cnc3c(OC)nc(N)nc32)[C@](C)(O)[C@@H]1O (mixture of isomers) | > 100 | 5900 | > 10000
3 | CCOC(=O)[C@H](C)NP(=O)(N[C@@H](C)C(=O)OCC)OC[C@H]1O[C@@H](n2cnc3c(OC)nc(N)nc32)[C@](C)(O)[C@@H]1O (mixture of isomers) | > 100 | 1200 | 4100
4 | CCCOC(=O)[C@H](C)NP(=O)(N[C@@H](C)C(=O)OCCC)OC[C@H]1O[C@@H](n2cnc3c(OC)nc(N)nc32)[C@](C)(O)[C@@H]1O (mixture of isomers) | > 100 | 280 | 1200
5 | COc1nc(N)nc2c1ncn2[C@@H]1O[C@H](COP(=O)(N[C@@H](C)C(=O)OC(C)C)N[C@@H](C)C(=O)OC(C)C)[C@@H](O)[C@@]1(C)O (mixture of isomers) | > 100 | 490 | 2100
6 | COc1nc(N)nc2c1ncn2[C@@H]1O[C@H](COP(=O)(N[C@@H](C)C(=O)OCCC(C)(C)C)N[C@@H](C)C(=O)OCCC(C)(C)C)[C@@H](O)[C@@]1(C)O (mixture of isomers) | 71 | 20 | 90
7 | COc1nc(N)nc2c1ncn2[C@@H]1O[C@H](COP(=O)(N[C@@H](C)C(=O)OC2CCC2)N[C@@H](C)C(=O)OC2CCC2)[C@@H](O)[C@@]1(C)O (mixture of isomers) | > 100 | 320 | 800
8 | COc1nc(N)nc2c1ncn2[C@@H]1O[C@H](COP(=O)(N[C@@H](C)C(=O)OC2CCCCC2)N[C@@H](C)C(=O)OC2CCCCC2)[C@@H](O)[C@@]1(C)O (mixture of isomers) | > 100 | 50 | 190
9 | COc1nc(N)nc2c1ncn2[C@@H]1O[C@H](COP(=O)(N[C@@H](C)C(=O)OCc2ccccc2)N[C@@H](C)C(=O)OCc2ccccc2)[C@@H](O)[C@@]1(C)O (mixture of isomers) | > 100 | 490 | 1600
10 | COc1nc(N)nc2c1ncn2[C@@H]1O[C@H](COP(=O)(N[C@@H](C)C(=O)O[C@@H](C)c2ccccc2)N[C@@H](C)C(=O)O[C@@H](C)c2ccccc2)[C@@H](O)[C@@]1(C)O (mixture of isomers) | 88 | 490 | 1700
11 | COc1nc(N)nc2c1ncn2[C@@H]1O[C@H](COP(=O)(N[C@@H](C)C(=O)OCc2ccc(F)cc2F)N[C@@H](C)C(=O)OCc2ccc(F)cc2F)[C@@H](O)[C@@]1(C)O (mixture of isomers) | 54 | 260 | 1070
12 | COc1nc(N)nc2c1ncn2[C@@H]1O[C@H](COP(=O)(N[C@@H](C)C(=O)OC2CCCCO2)N[C@@H](C)C(=O)OC2CCCCO2)[C@@H](O)[C@@]1(C)O (mixture of isomers) | > 100 | 13300 | 29300
13 | COc1nc(N)nc2c1ncn2[C@@H]1O[C@H](COP(=O)(N[C@@H](C)C(=O)OCC(C)C)N[C@@H](C)C(=O)OCC(C)C)[C@@H](O)[C@@]1(C)O (mixture of isomers) | > 100 | 70 | 260
14 | COc1nc(N)nc2c1ncn2[C@@H]1O[C@H](COP(=O)(N[C@@H](C)C(=O)OCC2CC2)N[C@@H](C)C(=O)OCC2CC2)[C@@H](O)[C@@]1(C)O (mixture of isomers) | > 100 | 210 | 660
15 | COC(=O)C[C@H](NP(=O)(N[C@@H](CC(=O)OC)C(=O)OC)OC[C@H]1O[C@@H](n2cnc3c(OC)nc(N)nc32)[C@](C)(O)[C@@H]1O)C(=O)OC (mixture of isomers) | > 100 | 10200 | > 40000
16 | COc1nc(N)nc2c1ncn2[C@@H]1O[C@H](COP(=O)(N[C@@H](CC(=O)OCc2ccccc2)C(=O)OCc2ccccc2)N[C@@H](CC(=O)OCc2ccccc2)C(=O)OCc2ccccc2)[C@@H](O)[C@@]1(C)O (mixture of isomers) | > 100 | 610 | 1900
17 | COc1nc(N)nc2c1ncn2[C@@H]1O[C@H](COP(=O)(NCC(=O)OCc2ccccc2)NCC(=O)OCc2ccccc2)[C@@H](O)[C@@]1(C)O (mixture of isomers) | > 100 | 600 | 1800
18 | COc1nc(N)nc2c1ncn2[C@@H]1O[C@H](COP(=O)(NCC(=O)OCC(C)(C)C)NCC(=O)OCC(C)(C)C)[C@@H](O)[C@@]1(C)O (mixture of isomers) | > 100 | 130 | 600

Row | SMILES | CC50 at 72 h [1] [µM] | EC50 (Hepatitis C virus) [nM] | EC90 (Hepatitis C virus) [nM]
19 | COc1nc(N)nc2c1ncn2[C@@H]1O[C@H](COP(=O)(N[C@@H](CC(C)C)C(=O)OC2CCCCC2)N[C@@H](CC(C)C)C(=O)OC2CCCCC2)[C@@H](O)[C@@]1(C)O (mixture of isomers) | 20 | 450 | 2000
20 | COc1nc(N)nc2c1ncn2[C@@H]1O[C@H](COP(=O)(N[C@@H](CC(C)C)C(=O)OCc2ccccc2)N[C@@H](CC(C)C)C(=O)OCc2ccccc2)[C@@H](O)[C@@]1(C)O (mixture of isomers) | 39 | 380 | 1310
21 | COc1nc(N)nc2c1ncn2[C@@H]1O[C@H](COP(=O)(N[C@@H](CC(C)C)C(=O)OCC(C)(C)C)N[C@@H](CC(C)C)C(=O)OCC(C)(C)C)[C@@H](O)[C@@]1(C)O (mixture of isomers) | 27 | 470 | 2400
22 | CC[C@H](C)[C@H](NP(=O)(N[C@H](C(=O)OC)[C@@H](C)CC)OC[C@H]1O[C@@H](n2cnc3c(OC)nc(N)nc32)[C@](C)(O)[C@@H]1O)C(=O)OC (mixture of isomers) | > 100 | 5170 | 29500
23 | CC[C@H](C)[C@H](NP(=O)(N[C@H](C(=O)OCc1ccccc1)[C@@H](C)CC)OC[C@H]1O[C@@H](n2cnc3c(OC)nc(N)nc32)[C@](C)(O)[C@@H]1O)C(=O)OCc1ccccc1 (mixture of isomers) | 24 | 400 | 1560
24 | CC[C@H](C)[C@H](NP(=O)(N[C@H](C(=O)OCC(C)(C)C)[C@@H](C)CC)OC[C@H]1O[C@@H](n2cnc3c(OC)nc(N)nc32)[C@](C)(O)[C@@H]1O)C(=O)OCC(C)(C)C (mixture of isomers) | 15 | 2900 | 6300
25 | COc1nc(N)nc2c1ncn2[C@@H]1O[C@H](COP(=O)(N[C@@H](CCSC)C(=O)OC2CCCCC2)N[C@@H](CCSC)C(=O)OC2CCCCC2)[C@@H](O)[C@@]1(C)O (mixture of isomers) | 51 | 600 | 2600
26 | COc1nc(N)nc2c1ncn2[C@@H]1O[C@H](COP(=O)(N[C@@H](CCSC)C(=O)OCc2ccccc2)N[C@@H](CCSC)C(=O)OCc2ccccc2)[C@@H](O)[C@@]1(C)O (mixture of isomers) | > 100 | 250 | 770
27 | COc1nc(N)nc2c1ncn2[C@@H]1O[C@H](COP(=O)(N[C@@H](CCSC)C(=O)OCC(C)(C)C)N[C@@H](CCSC)C(=O)OCC(C)(C)C)[C@@H](O)[C@@]1(C)O (mixture of isomers) | > 100 | 2220 | 5000
28 | COc1nc(N)nc2c1ncn2[C@@H]1O[C@H](COP(=O)(N[C@@H](Cc2ccccc2)C(=O)OC2CCCCC2)N[C@@H](Cc2ccccc2)C(=O)OC2CCCCC2)[C@@H](O)[C@@]1(C)O (mixture of isomers) | 25 | 500 | 2000
29 | COc1nc(N)nc2c1ncn2[C@@H]1O[C@H](COP(=O)(N[C@@H](Cc2ccccc2)C(=O)OCc2ccccc2)N[C@@H](Cc2ccccc2)C(=O)OCc2ccccc2)[C@@H](O)[C@@]1(C)O (mixture of isomers) | 67 | 320 | 1350
30 | COc1nc(N)nc2c1ncn2[C@@H]1O[C@H](COP(=O)(N[C@@H](Cc2ccccc2)C(=O)OCC(C)(C)C)N[C@@H](Cc2ccccc2)C(=O)OCC(C)(C)C)[C@@H](O)[C@@]1(C)O (mixture of isomers) | 24 | 50 | 210
31 | COc1nc(N)nc2c1ncn2[C@@H]1O[C@H](COP(=O)(N2CCC[C@H]2C(=O)OCc2ccccc2)N2CCC[C@H]2C(=O)OCc2ccccc2)[C@@H](O)[C@@]1(C)O (mixture of isomers) | > 100 | 520 | 1800
32 | COc1nc(N)nc2c1ncn2[C@@H]1O[C@H](COP(=O)(N2CCC[C@H]2C(=O)OCC(C)(C)C)N2CCC[C@H]2C(=O)OCC(C)(C)C)[C@@H](O)[C@@]1(C)O (mixture of isomers) | 56 | 810 | 2000
33 | COc1nc(N)nc2c1ncn2[C@@H]1O[C@H](COP(=O)(N[C@H](C(=O)OC2CCCCC2)C(C)C)N[C@H](C(=O)OC2CCCCC2)C(C)C)[C@@H](O)[C@@]1(C)O (mixture of isomers) | 20 | 2500 | 10000
34 | COc1nc(N)nc2c1ncn2[C@@H]1O[C@H](COP(=O)(N[C@H](C(=O)OCC(C)(C)C)C(C)C)N[C@H](C(=O)OCC(C)(C)C)C(C)C)[C@@H](O)[C@@]1(C)O (mixture of isomers) | 32 | 720 | 2500
35 | COC(=O)[C@H](Cc1ccc(OC(C)(C)C)cc1)NP(=O)(N[C@@H](Cc1ccc(OC(C)(C)C)cc1)C(=O)OC)OC[C@H]1O[C@@H](n2cnc3c(OC)nc(N)nc32)[C@](C)(O)[C@@H]1O (mixture of isomers) | 89 | 110 | 500
